Calls of active or inactive are those of the source. The calls are words filed in the database; no cut-off is given here.

The subject of data set [1] is THP-1. In words: Suppression of ASC expression in LPS-treated human THP-1 cells at 1 to 1000 nM incubated for 30 mins followed by ATP stimulation for 1 hr […]. The format is functional, cell-based. The note with it: dose 1-1000 nM, time 90.0 min. A digest of the protocol: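 PMA-differentiated THP-1 cells (1 × 10^6/well) primed with LPS 1 µg/mL for 3 h, then DMSO or compound in serum-free medium for 30 min, then 5 mM ATP for 1 h. RIPA lysates (20 µg) and concentrated supernatants run on SDS-PAGE and western blotted for NLRP3, ASC, caspase-1 and IL-1β, normalized to GAPDH; three independent experiments.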

Data set [2] deals with THP-1. In words: Suppression of pro-IL-1beta expression in LPS-treated human THP-1 cells at 1 to 1000 nM incubated for 30 mins followed by ATP stimulation for 1 hr […]. It counts as functional, cell-based. Conditions: dose 1-1000 nM, time 90.0 min. For orientation: ELISA stands for enzyme-linked immunosorbent assay.
In data set [3] the test system is THP-1. In words: Suppression of caspase-1 p10 expression in LPS-treated human THP-1 cells at 1 to 1000 nM incubated for 30 mins followed by ATP stimulation for 1 hr […]. It counts as functional, cell-based. The note with it: dose 1-1000 nM, time 90.0 min.
For data set [4], the system named is BMDM. The experiment in a line: Effect on ASC level in LPS-treated mouse BMDM cells at 1 uM incubated for 30 mins followed by ATP stimulation for 1 hr by Hoechst staining based microscopy. The format is functional, cell-based. The note with it: time 90.0 min. Summed up:
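BMDMs primed with LPS 1 µg/mL for 2 h, given DMSO or compound 1 µM for 30 min, then 5 mM ATP for 1 h. Cells fixed in 4% PFA, permeabilized with 0.1% Triton X-100, stained with anti-ASC overnight at 4 °C plus fluorescent secondary, nuclei Hoechst 1 µM; confocal imaging with 63× oil objective.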

Data set [5] deals with BMDM. In words: Effect on NLRP3-ASC interaction in LPS-treated mouse BMDM cells at 1 uM incubated for 30 mins followed by ATP stimulation for 1 hr by co-immunoprecipitation based Western blot analysis. It counts as functional, cell-based. Conditions: time 90.0 min. Summed up: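 BMDMs (1 × 10^7) primed with LPS 2 h, treated 1 µM compound 30 min, then ATP 1 h; lysed in HEPES/NaCl/glycerol/EDTA/0.5% Triton buffer with protease/phosphatase inhibitors; NLRP3–ASC co-immunoprecipitation, bait eluted in Laemmli buffer, western blot; representative of three independent experiments.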
On the technique in general: Immunoblotting shows a protein as a band on a membrane.

Another data set deals with Mus musculus. The experiment in a line: Antiinflammatory activity in LPS-induced C57BL/6 mouse assessed as reduction in IL-1beta production in plasma at 25 mg/kg, ip pretreated for 30 mins followed by LPS induction measured after 4 hrs by ELISA method. Conditions: time 4.5 hrs. The format is functional, organism-based. A digest of the protocol:
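C57BL/6 mice given inhibitor 25 mg/kg IP (vehicle DMSO) 30 min before IP LPS 1 mg/kg; after 4 h, peritoneal exudate and blood collected, plasma from centrifugation 1000g 15 min 4 °C; IL-1β measured by ELISA; mean ± SEM of three independent experiments.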

Data set [6] relates to B16-F10. In words: Effect on NLRP3 expression in cytosolic luciferase-transfected mouse B16-F10 cells xenografted in C57BL/6 mouse at 25 mg/kg, ip administered thrice weekly measured after 14 days by Western blot analysis. The format is functional, organism-based. Conditions: time 14.0 day. Summed up:
(§1)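 Tumors from luciferase-expressing B16-F10 grafts in C57BL/6 mice, dosed IP at 25 mg/kg thrice weekly (DMSO controls), were excised at endpoint and homogenized in sucrose/HEPES/IGEPAL lysis buffer. Lysates were western blotted and bands expressed as fold ratio over β-actin (n = 5).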

The subject of data set [7] is B16-F10. In words: Effect on pro-IL-1beta expression in cytosolic luciferase-transfected mouse B16-F10 cells xenografted in C57BL/6 mouse at 25 mg/kg, ip administered thrice weekly measured after 14 days by Western blot analysis. It counts as functional, organism-based. Conditions: time 14.0 day. Summed up: as §1
Data set [8] can be described thus: Metabolic stability in human liver microsomes assessed as intrinsic clearance measured per mg protein at 1 uM measured upto 60 mins by LC-MS/MS analysis. It counts as ADME, Microsome. The note with it: read-out: CLH. A digest of the protocol: (§2)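 Pooled human or CD-1 male mouse liver microsomes at 0.5 mg/mL with test compound 1 µM in 50 mM phosphate pH 7.4 and 3 mM MgCl2, preincubated 10 min at 37 °C. Percent parent remaining vs 0 min measured by LC-MS/MS. Cli = k/microsomal conc. × 1000; mean ± SD, n = 2.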
Background: Liver microsomes are a subcellular fraction often used to study metabolism.

Data set [9] can be described thus: Metabolic stability in mouse liver microsomes assessed as intrinsic clearance measured per mg protein at 1 uM measured upto 60 mins by LC-MS/MS analysis. It counts as ADME, Microsome. Conditions: read-out: CLH. A digest of the protocol:
as §2

Data set [10] is described as follows: Metabolic stability in mouse liver microsomes assessed as half life measured per mg protein at 1 uM measured upto 60 mins by LC-MS/MS analysis. The format is ADME, Microsome. A digest of the protocol: as §2
Data set [11] is described as follows: Clast in C57BL/6 mouse at 25 mg/kg, ip measured for 0.083 to 24 hrs by LC-MS/MS analysis. The format is ADME, organism-based. The note with it: in vivo, time 0.083-24 hrs. A digest of the protocol: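 Female C57BL/6 mice, 8 weeks old, 25–30 g, given a single IP dose of 25 mg/kg. Sampling at 5 and 20 min and 1, 2, 3, 6, 8 and 24 h, 3 mice per timepoint; Li-heparin plasma from the cava vein. ACN/MeOH precipitation with diclofenac internal standard, then LC-MS/MS in ESI(−) MRM mode, range 1–2000 ng/mL. Noncompartmental analysis, linear trapezoidal AUC.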

Broadly, the half-life is the time in which the quantity being followed falls by half. On to `CC(C)[C@H](NS(=O)(=O)c1ccc([N+](=O)[O-])cc1)C(=O)Nc1c2c(cc3c1CCC3)CCC2`, for which the result in the data set with THP-1 [1], in the data set on THP-1 [2], in the data set with BMDM [4], with BMDM [5], in the data set on B16-F10 [6] and in the data set on B16-F10 [7] was inactive. The result in the data set on THP-1 [3] and in the data set on Mus musculus was Active. For the same compound, the microsomal CLint at 1 µM in data set [8] is 45.8 µL/min/mg; in data set [9], 4.8 µL/min/mg. Besides, in data set [10], the half-life at 1 µM is 288 min. The same compound showed a Clast in data set [11] of 67 ng/mL.
